Source: article PMC65698 (BMC Pharmacology, 2002)
Blank lines part the entries; values can stand above or below the molecule they belong to.

Tests used:
L1210/CPA cells = conditions: 50 μM DEAB in vitro; cited from earlier work
HL-60 cells [1] = experiment: HL-60 cell survival by Trypan blue dye exclusion; format: cell-based, human; conditions: up to 144 hours
Outline: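 HL-60 cells grown in RPMI-1640 with 15% FBS and penicillin/streptomycin, seeded at 2 × 10^5 cells/mL. Exposed to test compound (in DMSO or ethanol) for up to 144 h without media replacement or washout. Survival assessed by Trypan blue dye exclusion.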

human ALDH1A1 = target: T1, human ALDH1A1 (Homo sapiens, UniProt P00352); format: biochemical; conditions: IC50 of DPAB, substrate propanal, 1 mM NAD, pH 8.4, mean ± average deviation
T1 sequence (P00352 1-501): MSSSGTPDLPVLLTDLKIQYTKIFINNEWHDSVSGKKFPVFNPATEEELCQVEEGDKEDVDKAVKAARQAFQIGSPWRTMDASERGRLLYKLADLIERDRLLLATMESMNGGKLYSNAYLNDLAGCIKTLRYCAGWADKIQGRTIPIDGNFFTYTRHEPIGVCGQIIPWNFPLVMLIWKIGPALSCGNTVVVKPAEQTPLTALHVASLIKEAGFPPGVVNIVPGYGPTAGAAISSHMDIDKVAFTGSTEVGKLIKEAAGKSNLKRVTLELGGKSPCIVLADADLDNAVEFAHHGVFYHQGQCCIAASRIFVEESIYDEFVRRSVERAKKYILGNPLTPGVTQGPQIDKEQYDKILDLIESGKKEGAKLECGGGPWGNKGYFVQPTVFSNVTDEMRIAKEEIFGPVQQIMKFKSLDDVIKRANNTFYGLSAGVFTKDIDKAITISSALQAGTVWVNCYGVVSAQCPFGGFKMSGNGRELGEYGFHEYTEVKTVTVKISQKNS

HL-60 cells [2] = experiment: HL-60 cell differentiation assay; format: cell-based, human
Outline: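 HL-60 cells grown in RPMI-1640 with 15% FBS, 50 U/mL penicillin and 0.5 mg/mL streptomycin; subcultured and treated at 2 × 10^5 cells/mL. Test compound added in DMSO or ethanol, with no media change or washout; 1 μM retinoic acid used as a reference retinoid. Aliquots mixed 1:1 with a solution of 1.0% BSA, 0.2% NBT and 1.0 μg/mL TPA, then incubated 45 min at 37°C. Purple-precipitate-positive cells scored by bright-field microscopy in a counting chamber; two observers each counted two fields of ≥200 cells per well.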

ALDH1A1 = conditions: dipropyl vs diethyl analog; cited from earlier work
mouse ALDH1A1 = target: T2, mouse ALDH1A1 (Mus musculus, UniProt P24549); format: biochemical; conditions: IC50 of DPAB, substrate propanal, 1 mM NAD, pH 8.4, mean ± average deviation
T2 sequence (P24549 1-501): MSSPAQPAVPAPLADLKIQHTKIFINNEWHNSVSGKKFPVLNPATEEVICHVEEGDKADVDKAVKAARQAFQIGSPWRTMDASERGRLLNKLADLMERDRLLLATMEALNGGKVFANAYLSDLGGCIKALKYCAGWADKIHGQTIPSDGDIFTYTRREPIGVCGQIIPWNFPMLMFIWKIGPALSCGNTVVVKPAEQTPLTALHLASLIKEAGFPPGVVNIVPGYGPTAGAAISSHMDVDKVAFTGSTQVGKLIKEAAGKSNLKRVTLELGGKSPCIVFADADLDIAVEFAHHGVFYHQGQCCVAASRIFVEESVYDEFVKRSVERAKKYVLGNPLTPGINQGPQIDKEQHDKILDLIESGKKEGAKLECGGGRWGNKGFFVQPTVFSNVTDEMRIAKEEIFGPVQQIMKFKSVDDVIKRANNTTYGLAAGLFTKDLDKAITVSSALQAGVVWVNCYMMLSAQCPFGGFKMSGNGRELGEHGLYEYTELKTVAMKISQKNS

[3] = HPLC assay for stability of retinal in culture media; format: physicochemical; conditions: 10 μM retinal in RPMI 1640 plus 15% fetal bovine serum, 37°C, day 6, no cells
Outline: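 Retinal (10 μM) incubated in cell-free RPMI 1640 with 15% FBS at 37°C for six days. Media sampled every 24 h and extracted with 50% butanol:50% acetonitrile (v/v): vortexed 60 s, centrifuged 2 min at 16,000 × g. Organic layer diluted 1:5 in acetonitrile and run on reverse-phase C18 HPLC. Retinal and retinoic acid detected at 360 nm (retention 10.0 and 7.7 min).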

SMILES: CCN(CC)c1ccc(C=O)cc1 [DEAB, 4-(N, N-diethylamino) benzaldehyde]
Effect on resistance of L1210/CPA cells to 4-HC (L1210/CPA cells): abolished the tumor cells' resistance to 4-HC

IC50 (human ALDH1A1): 140 ± 40 nM
IC50 (mouse ALDH1A1): 40 ± 10 nM
SMILES: CCCN(CCC)c1ccc(C=O)cc1 [DPAB, 4-(N,N-dipropylamino)benzaldehyde]
Effect on cell viability (HL-60 cells [1]): nor did it affect cell viability
Effect on induction of differentiation by retinoic acid (HL-60 cells [2]; 1 μM retinoic acid + 50 μM DPAB): did not alter the induction of differentiation by retinoic acid
Efficacy for inhibition of ALDH1A1 relative to DEAB (ALDH1A1): 10 fold

Retinal oxidized to retinoic acid in culture media [3]: less than 1%
SMILES: CC1=C(/C=C/C(C)=C/C=C/C(C)=C/C=O)C(C)(C)CCC1 [all-trans retinal]
Differentiation expressed as equivalent retinoic acid concentration (HL-60 cells [2]; exposure to 1 μM for 96 hours): 0.05 to 0.1 µM

SMILES: CC1=C(/C=C/C(C)=C/C=C/C(C)=C/C(=O)O)C(C)(C)CCC1 [retinoic acid, all-trans retinoic acid]
Cells differentiated to granulocytes (positive NBT staining) (HL-60 cells [2]; continuous exposure to 1 μM for 96 hours): ~40%
